{"source": "ChEMBL document CHEMBL4689842", "about": "“EUbOPEN Chemogenomics Library wave 1” (2021)", "tested_on": "Fibroblast", "test": "Multiplex assay against human fibroblast", "format": "toxicity, cell-based", "procedure,_shortened": "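With compound added, live cells were imaged on a CQ1 microscope at 37°C and 5% CO2; staining with Hoechst33342, BioTracker Green Microtubule Cytoskeleton Dye, MitoTracker Red and Annexin V Alexa Fluor 680 had been done at seeding. The CellPathfinder machine-learning gating scheme split cells into Hoechst high-intensity objects or normal cells, normal cells into healthy, pyknosed or fragmented nuclei, and pyknosed cells into mitotic or apoptotic. The tubulin, mitochondrial-mass and membrane-permeability phenotypes are per cents of healthy-nucleus cells.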", "key": {"[1]": {"conditions": "12 h, 1 µM, compound concentration 1 uM, replicate 1"}, "[2]": {"conditions": "12 h, 1 µM, compound concentration 1 uM, replicate 2"}, "[3]": {"conditions": "12 h, 10 µM, compound concentration 10 uM, replicate 1"}, "[4]": {"conditions": "12 h, 10 µM, compound concentration 10 uM, replicate 2"}, "[5]": {"conditions": "24 h, 1 µM, compound concentration 1 uM, replicate 1"}, "[6]": {"conditions": "24 h, 1 µM, compound concentration 1 uM, replicate 2"}, "[7]": {"conditions": "24 h, 10 µM, compound concentration 10 uM, replicate 1"}, "[8]": {"conditions": "24 h, 10 µM, compound concentration 10 uM, replicate 2"}}, "data": [{"compound": "O=c1[nH]c2ccccc2n1C1CCN(Cc2ccc(-c3[nH]c4cc5ncnc5cc4nc3-c3ccccc3)cc2)CC1", "values": [{"measurement": "Population Apoptotic (%)", "setting": "[1]", "value": 66, "unit": "%"}, {"measurement": "Population Fragmented Nuclei (%)", "setting": "[1]", "value": 45, "unit": "%"}, {"measurement": "Population Healthy Nuclei (%)", "setting": "[1]", "value": 43, "unit": "%"}, {"measurement": "Population Hoechst High Intensity Objects (%)", "setting": "[1]", "value": 17, "unit": "%"}, {"measurement": "Population Membrane Permeable-Phenotype (%)", "setting": "[1]", "value": 6, "unit": "%"}, {"measurement": "Population Mitochondria Different-Phenotype (%)", "setting": "[1]", "value": 3, "unit": "%"}, {"measurement": "Population Mitotic Cells (%)", "setting": "[1]", "value": 33, "unit": "%"}, {"measurement": "Population Normal (%)", "setting": "[1]", "value": 82, "unit": "%"}, {"measurement": "Population Pyknosed Nuclei (%)", "setting": "[1]", "value": 11, "unit": "%"}, {"measurement": "Population Tubulin-Different-Phenotype (%)", "setting": "[1]", "value": 18, "unit": "%"}, {"measurement": "Total Cell Count", "setting": "[1]", "value": 251}, {"measurement": "Population Apoptotic (%)", "setting": "[2]", "value": 83, "unit": "%"}, {"measurement": "Population Fragmented Nuclei (%)", "setting": "[2]", "value": 72, "unit": "%"}, {"measurement": "Population Healthy Nuclei (%)", "setting": "[2]", "value": 19, "unit": "%"}, {"measurement": "Population Hoechst High Intensity Objects (%)", "setting": "[2]", "value": 31, "unit": "%"}, {"measurement": "Population Membrane Permeable-Phenotype (%)", "setting": "[2]", "value": 15, "unit": "%"}, {"measurement": "Population Mitochondria Different-Phenotype (%)", "setting": "[2]", "value": 0, "unit": "%"}, {"measurement": "Population Mitotic Cells (%)", "setting": "[2]", "value": 16, "unit": "%"}, {"measurement": "Population Normal (%)", "setting": "[2]", "value": 68, "unit": "%"}, {"measurement": "Population Pyknosed Nuclei (%)", "setting": "[2]", "value": 8, "unit": "%"}, {"measurement": "Population Tubulin-Different-Phenotype (%)", "setting": "[2]", "value": 23, "unit": "%"}, {"measurement": "Total Cell Count", "setting": "[2]", "value": 99}, {"measurement": "Population Apoptotic (%)", "setting": "[3]", "value": 67, "unit": "%"}, {"measurement": "Population Fragmented Nuclei (%)", "setting": "[3]", "value": 50, "unit": "%"}, {"measurement": "Population Healthy Nuclei (%)", "setting": "[3]", "value": 37, "unit": "%"}, {"measurement": "Population Hoechst High Intensity Objects (%)", "setting": "[3]", "value": 55, "unit": "%"}, {"measurement": "Population Membrane Permeable-Phenotype (%)", "setting": "[3]", "value": 33, "unit": "%"}, {"measurement": "Population Mitochondria Different-Phenotype (%)", "setting": "[3]", "value": 4, "unit": "%"}, {"measurement": "Population Mitotic Cells (%)", "setting": "[3]", "value": 32, "unit": "%"}, {"measurement": "Population Normal (%)", "setting": "[3]", "value": 44, "unit": "%"}, {"measurement": "Population Tubulin-Different-Phenotype (%)", "setting": "[3]", "value": 87, "unit": "%"}, {"measurement": "Total Cell Count", "setting": "[3]", "value": 524}, {"measurement": "Population Apoptotic (%)", "setting": "[4]", "value": 70, "unit": "%"}, {"measurement": "Population Fragmented Nuclei (%)", "setting": "[4]", "value": 46, "unit": "%"}, {"measurement": "Population Healthy Nuclei (%)", "setting": "[4]", "value": 40, "unit": "%"}, {"measurement": "Population Hoechst High Intensity Objects (%)", "setting": "[4]", "value": 48, "unit": "%"}, {"measurement": "Population Membrane Permeable-Phenotype (%)", "setting": "[4]", "value": 27, "unit": "%"}, {"measurement": "Population Mitochondria Different-Phenotype (%)", "setting": "[4]", "value": 12, "unit": "%"}, {"measurement": "Population Mitotic Cells (%)", "setting": "[4]", "value": 30, "unit": "%"}, {"measurement": "Population Normal (%)", "setting": "[4]", "value": 51, "unit": "%"}, {"measurement": "Population Pyknosed Nuclei (%)", "setting": "[4]", "value": 12, "unit": "%"}, {"measurement": "Population Tubulin-Different-Phenotype (%)", "setting": "[4]", "value": 72, "unit": "%"}, {"measurement": "Total Cell Count", "setting": "[4]", "value": 158}, {"measurement": "Population Apoptotic (%)", "setting": "[5]", "value": 45, "unit": "%"}, {"measurement": "Population Fragmented Nuclei (%)", "setting": "[5]", "value": 43, "unit": "%"}, {"measurement": "Population Healthy Nuclei (%)", "setting": "[5]", "value": 40, "unit": "%"}, {"measurement": "Population Hoechst High Intensity Objects (%)", "setting": "[5]", "value": 20, "unit": "%"}, {"measurement": "Population Membrane Permeable-Phenotype (%)", "setting": "[5]", "value": 8, "unit": "%"}, {"measurement": "Population Mitochondria Different-Phenotype (%)", "setting": "[5]", "value": 5, "unit": "%"}, {"measurement": "Population Mitotic Cells (%)", "setting": "[5]", "value": 54, "unit": "%"}, {"measurement": "Population Normal (%)", "setting": "[5]", "value": 79, "unit": "%"}, {"measurement": "Population Pyknosed Nuclei (%)", "setting": "[5]", "value": 15, "unit": "%"}, {"measurement": "Population Tubulin-Different-Phenotype (%)", "setting": "[5]", "value": 16, "unit": "%"}, {"measurement": "Total Cell Count", "setting": "[5]", "value": 268}, {"measurement": "Population Apoptotic (%)", "setting": "[6]", "value": 62, "unit": "%"}, {"measurement": "Population Fragmented Nuclei (%)", "setting": "[6]", "value": 70, "unit": "%"}, {"measurement": "Population Healthy Nuclei (%)", "setting": "[6]", "value": 17, "unit": "%"}, {"measurement": "Population Hoechst High Intensity Objects (%)", "setting": "[6]", "value": 31, "unit": "%"}, {"measurement": "Population Membrane Permeable-Phenotype (%)", "setting": "[6]", "value": 0, "unit": "%"}, {"measurement": "Population Mitochondria Different-Phenotype (%)", "setting": "[6]", "value": 27, "unit": "%"}, {"measurement": "Population Mitotic Cells (%)", "setting": "[6]", "value": 37, "unit": "%"}, {"measurement": "Population Normal (%)", "setting": "[6]", "value": 68, "unit": "%"}, {"measurement": "Population Pyknosed Nuclei (%)", "setting": "[6]", "value": 12, "unit": "%"}, {"measurement": "Population Tubulin-Different-Phenotype (%)", "setting": "[6]", "value": 36, "unit": "%"}, {"measurement": "Total Cell Count", "setting": "[6]", "value": 94}, {"measurement": "Population Apoptotic (%)", "setting": "[7]", "value": 70, "unit": "%"}, {"measurement": "Population Fragmented Nuclei (%)", "setting": "[7]", "value": 44, "unit": "%"}, {"measurement": "Population Healthy Nuclei (%)", "setting": "[7]", "value": 45, "unit": "%"}, {"measurement": "Population Hoechst High Intensity Objects (%)", "setting": "[7]", "value": 62, "unit": "%"}, {"measurement": "Population Membrane Permeable-Phenotype (%)", "setting": "[7]", "value": 20, "unit": "%"}, {"measurement": "Population Mitochondria Different-Phenotype (%)", "setting": "[7]", "value": 14, "unit": "%"}, {"measurement": "Population Mitotic Cells (%)", "setting": "[7]", "value": 29, "unit": "%"}, {"measurement": "Population Normal (%)", "setting": "[7]", "value": 37, "unit": "%"}, {"measurement": "Population Pyknosed Nuclei (%)", "setting": "[7]", "value": 10, "unit": "%"}, {"measurement": "Population Tubulin-Different-Phenotype (%)", "setting": "[7]", "value": 65, "unit": "%"}, {"measurement": "Total Cell Count", "setting": "[7]", "value": 437}, {"measurement": "Population Apoptotic (%)", "setting": "[8]", "value": 56, "unit": "%"}, {"measurement": "Population Fragmented Nuclei (%)", "setting": "[8]", "value": 40, "unit": "%"}, {"measurement": "Population Healthy Nuclei (%)", "setting": "[8]", "value": 36, "unit": "%"}, {"measurement": "Population Hoechst High Intensity Objects (%)", "setting": "[8]", "value": 51, "unit": "%"}, {"measurement": "Population Membrane Permeable-Phenotype (%)", "setting": "[8]", "value": 24, "unit": "%"}, {"measurement": "Population Mitochondria Different-Phenotype (%)", "setting": "[8]", "value": 28, "unit": "%"}, {"measurement": "Population Mitotic Cells (%)", "setting": "[8]", "value": 43, "unit": "%"}, {"measurement": "Population Normal (%)", "setting": "[8]", "value": 48, "unit": "%"}, {"measurement": "Population Pyknosed Nuclei (%)", "setting": "[8]", "value": 23, "unit": "%"}, {"measurement": "Population Tubulin-Different-Phenotype (%)", "setting": "[8]", "value": 40, "unit": "%"}, {"measurement": "Total Cell Count", "setting": "[8]", "value": 143}]}]}
